Data set [1] can be described thus: AUC (0 to t) in Sprague-Dawley rat at 3 mg/kg, po by LC-ESI-MS analysis. Particulars: in vivo. Format: ADME, organism-based. The method in brief: (§1)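 SD rats dosed orally (3 or 10 mg/kg) or by intravenous injection (1 mg/kg). Plasma PK parameters derived per route: Cmax, AUC0-t, Tmax, t1/2 and F after oral dosing; CL, AUC0-t, MRT, t1/2 and Vdss after iv dosing. Mean ± SD from three independent experiments (n = 3).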

The next data set concerns the target T1, Cytochrome P450 2B6 (Homo sapiens, UniProt P20813).
T1 sequence (P20813 whole entry): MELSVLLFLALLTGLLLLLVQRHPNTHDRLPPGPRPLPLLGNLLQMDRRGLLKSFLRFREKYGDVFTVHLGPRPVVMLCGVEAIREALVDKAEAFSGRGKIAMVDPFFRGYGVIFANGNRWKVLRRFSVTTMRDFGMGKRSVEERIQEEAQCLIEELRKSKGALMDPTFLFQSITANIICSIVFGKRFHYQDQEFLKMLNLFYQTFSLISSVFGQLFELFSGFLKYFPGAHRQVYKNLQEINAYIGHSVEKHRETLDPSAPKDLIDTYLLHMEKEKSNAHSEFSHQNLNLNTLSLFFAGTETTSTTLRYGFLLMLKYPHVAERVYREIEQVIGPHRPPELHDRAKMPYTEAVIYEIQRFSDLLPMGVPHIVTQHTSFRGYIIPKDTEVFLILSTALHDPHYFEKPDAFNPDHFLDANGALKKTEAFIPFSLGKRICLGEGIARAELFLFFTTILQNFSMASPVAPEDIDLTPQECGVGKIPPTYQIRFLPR
Put plainly: Inhibition of CYP2B6 (unknown origin). It is filed as ADME.

In data set [2] the target is Voltage-gated inwardly rectifying potassium channel KCNH2 (Homo sapiens, UniProt Q12809). Description: Inhibition of human ERG by patch-clamp assay. Put shortly: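 hERG K+ channel inhibition measured by patch clamp to give IC50.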
Data set [3] in a line: Tmax in Sprague-Dawley rat at 3 mg/kg, po by LC-ESI-MS analysis. It is filed as ADME, organism-based. Particulars: in vivo. The method in brief:
as §1

The target of the next data set is Cytochrome P450 2D6 (Homo sapiens, UniProt P10635). Description: Inhibition of CYP2D6 (unknown origin). Format: ADME.
In another data set the target is Cytochrome P450 2C19 (Homo sapiens, UniProt P33261). Put plainly: Inhibition of CYP2C19 (unknown origin). Format: ADME.
Data set [4] in a line: MRT in Sprague-Dawley rat at 1 mg/kg, iv by LC-ESI-MS analysis. To be noted: in vivo. Format: ADME, organism-based. The method in brief: as §1

SMILES strings stand for the structures. Bounds are passed on as bounds.

Cytochrome P450 2D6, sequence (P10635 whole entry): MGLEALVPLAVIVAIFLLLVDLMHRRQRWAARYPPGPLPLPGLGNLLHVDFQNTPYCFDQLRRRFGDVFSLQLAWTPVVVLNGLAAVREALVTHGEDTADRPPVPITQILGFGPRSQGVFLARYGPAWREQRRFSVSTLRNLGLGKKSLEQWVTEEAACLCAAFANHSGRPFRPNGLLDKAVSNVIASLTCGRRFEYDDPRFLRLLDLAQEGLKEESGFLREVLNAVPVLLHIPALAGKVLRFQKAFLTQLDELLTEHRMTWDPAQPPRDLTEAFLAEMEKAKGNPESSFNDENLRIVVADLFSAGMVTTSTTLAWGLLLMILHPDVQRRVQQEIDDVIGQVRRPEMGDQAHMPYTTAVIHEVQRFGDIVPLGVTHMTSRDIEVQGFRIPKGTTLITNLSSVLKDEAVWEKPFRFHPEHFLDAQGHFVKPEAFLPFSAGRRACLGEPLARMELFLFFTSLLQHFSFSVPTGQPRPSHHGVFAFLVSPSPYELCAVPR
Voltage-gated inwardly rectifying potassium channel KCNH2, sequence (Q12809 whole entry): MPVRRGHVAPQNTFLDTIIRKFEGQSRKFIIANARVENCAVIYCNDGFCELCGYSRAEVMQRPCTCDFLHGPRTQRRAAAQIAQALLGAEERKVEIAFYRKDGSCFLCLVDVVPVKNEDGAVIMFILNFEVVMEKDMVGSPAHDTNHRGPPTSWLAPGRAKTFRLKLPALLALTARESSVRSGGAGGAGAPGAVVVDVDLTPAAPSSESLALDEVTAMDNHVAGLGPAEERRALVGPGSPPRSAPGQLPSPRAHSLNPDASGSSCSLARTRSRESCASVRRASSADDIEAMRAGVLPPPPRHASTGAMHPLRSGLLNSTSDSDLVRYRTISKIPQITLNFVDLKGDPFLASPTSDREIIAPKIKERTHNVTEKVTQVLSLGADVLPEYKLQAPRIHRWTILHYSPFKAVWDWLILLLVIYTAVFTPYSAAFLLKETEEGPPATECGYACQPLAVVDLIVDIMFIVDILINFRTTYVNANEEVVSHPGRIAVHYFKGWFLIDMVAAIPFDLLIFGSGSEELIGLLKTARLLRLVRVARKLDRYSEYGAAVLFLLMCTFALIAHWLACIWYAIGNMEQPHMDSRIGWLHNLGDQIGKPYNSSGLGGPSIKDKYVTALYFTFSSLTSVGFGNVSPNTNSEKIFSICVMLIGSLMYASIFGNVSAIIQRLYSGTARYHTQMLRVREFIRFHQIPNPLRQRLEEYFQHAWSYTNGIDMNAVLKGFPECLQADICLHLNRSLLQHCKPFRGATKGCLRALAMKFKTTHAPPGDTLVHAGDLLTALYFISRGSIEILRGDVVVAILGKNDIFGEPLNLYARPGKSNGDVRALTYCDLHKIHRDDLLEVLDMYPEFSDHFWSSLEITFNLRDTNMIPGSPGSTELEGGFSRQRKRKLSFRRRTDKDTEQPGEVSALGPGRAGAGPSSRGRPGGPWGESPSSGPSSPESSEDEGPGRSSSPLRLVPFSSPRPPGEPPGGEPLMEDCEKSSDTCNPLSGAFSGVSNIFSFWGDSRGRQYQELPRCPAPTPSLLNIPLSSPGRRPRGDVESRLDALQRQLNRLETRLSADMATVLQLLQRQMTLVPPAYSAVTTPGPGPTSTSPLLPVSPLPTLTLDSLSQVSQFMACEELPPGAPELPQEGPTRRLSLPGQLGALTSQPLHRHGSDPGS
Cytochrome P450 2C19, sequence (P33261 whole entry): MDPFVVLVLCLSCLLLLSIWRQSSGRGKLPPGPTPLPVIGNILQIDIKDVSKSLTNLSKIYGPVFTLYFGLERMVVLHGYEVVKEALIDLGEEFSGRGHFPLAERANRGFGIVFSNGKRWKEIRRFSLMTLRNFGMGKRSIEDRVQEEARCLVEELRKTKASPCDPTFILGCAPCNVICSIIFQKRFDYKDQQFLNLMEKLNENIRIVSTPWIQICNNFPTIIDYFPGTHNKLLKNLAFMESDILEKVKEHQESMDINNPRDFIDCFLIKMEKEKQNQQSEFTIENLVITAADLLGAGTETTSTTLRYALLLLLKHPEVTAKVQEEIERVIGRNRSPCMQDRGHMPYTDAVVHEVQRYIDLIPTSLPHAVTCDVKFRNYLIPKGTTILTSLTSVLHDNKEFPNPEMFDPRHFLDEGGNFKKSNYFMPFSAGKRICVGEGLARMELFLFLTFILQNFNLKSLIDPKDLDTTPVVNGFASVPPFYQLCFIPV

In the case of `CC#C[C@@H](CC(=O)O)c1ccc(OC[C@H]2COc3ccc(Cl)cc3O2)cc1`, the AUC(0-t) in data set [1] came out at 140 µg·h/mL. For the same compound, the IC50 on Cytochrome P450 2B6 was 84.7 µM; in data set [2], more than 40 µM; at Cytochrome P450 2D6 it was more than 100 µM; against Cytochrome P450 2C19, more than 100 µM. Also, in data set [3], the time to peak (Tmax) was 3 h. This compound gave an MRT in data set [4] of 17.9 h.

The record behind these values is ChEMBL document CHEMBL4261634, “Design and optimization of 2,3-dihydrobenzo[b][1,4]dioxine propanoic acids as novel GPR40 agonists with improved pharmacokinetic and safety profiles” (Bioorg Med Chem, 2018).
